# Measurements published in ChEMBL document CHEMBL4038338 (J Med Chem, 2017).
# Calls of active or inactive are those of the source. The calls are words filed in the database; no cut-off is given here.
# How the values were obtained:
# [1] = target: T1, Calpain-1 catalytic subunit (Homo sapiens) (UniProt P07384); test: Inhibition of human erythrocytes calpain-1 using Suc-Leu-Tyr-AMC as substrate in presence of up to 10 mM glutathione by kinetic fluorescence assay
# T1 sequence (whole entry): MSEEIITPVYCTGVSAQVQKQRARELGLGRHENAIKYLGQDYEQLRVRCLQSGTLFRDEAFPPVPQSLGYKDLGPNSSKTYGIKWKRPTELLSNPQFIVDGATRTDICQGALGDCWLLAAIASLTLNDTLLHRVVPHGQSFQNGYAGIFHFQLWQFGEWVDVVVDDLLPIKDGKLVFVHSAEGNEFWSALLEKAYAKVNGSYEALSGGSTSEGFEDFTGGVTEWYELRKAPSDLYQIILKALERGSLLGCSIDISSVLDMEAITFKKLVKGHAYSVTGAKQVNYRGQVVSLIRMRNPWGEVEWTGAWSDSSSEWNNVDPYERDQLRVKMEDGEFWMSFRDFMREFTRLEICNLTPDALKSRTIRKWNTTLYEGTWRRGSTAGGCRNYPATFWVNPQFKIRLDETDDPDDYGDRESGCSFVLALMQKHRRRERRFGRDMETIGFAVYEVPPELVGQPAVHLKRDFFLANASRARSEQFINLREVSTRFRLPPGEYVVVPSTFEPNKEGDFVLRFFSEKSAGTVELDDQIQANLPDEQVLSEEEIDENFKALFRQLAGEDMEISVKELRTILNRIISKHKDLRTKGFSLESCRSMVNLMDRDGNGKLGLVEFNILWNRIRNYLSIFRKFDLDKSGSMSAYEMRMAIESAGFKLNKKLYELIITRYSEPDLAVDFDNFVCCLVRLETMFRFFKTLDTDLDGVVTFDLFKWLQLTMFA
# [2] = Selectivity ratio of Ki for human liver cathepsin L to Ki for human erythrocytes calpain-1
# [3] = organism: Homo sapiens; test: Selectivity ratio of Ki for recombinant human cathepsin S expressed in Escherichia coli to Ki for human erythrocytes calpain-1
# In short: (§1)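 Ki ratios from kinetic fluorescence assays. Cathepsins B (0.25 nM), L (1 nM), K (3 nM) and S (0.5 nM) in MES buffer at pH 6.0. All at room temperature; Ki by Cheng-Prusoff.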
# [4] = Selectivity ratio of Ki for human liver cathepsin B to Ki for human erythrocytes calpain-1
# [5] = organism: Homo sapiens; test: Selectivity ratio of Ki for recombinant human procathepsin K expressed in Escherichia coli to Ki for human erythrocytes calpain-1; in short: as §1
# [6] = target: T2, Calpain-1 catalytic subunit (Rattus norvegicus) (UniProt P97571); test: (§2) Inhibition of calpain-1 in rat hippocampal slices assessed as prevention of NMDA-induced spectrin cleavage preincubated for 30 mins followed by NMDA addition measured after 5 hrs by Western blot analysis
# T2 sequence (whole entry): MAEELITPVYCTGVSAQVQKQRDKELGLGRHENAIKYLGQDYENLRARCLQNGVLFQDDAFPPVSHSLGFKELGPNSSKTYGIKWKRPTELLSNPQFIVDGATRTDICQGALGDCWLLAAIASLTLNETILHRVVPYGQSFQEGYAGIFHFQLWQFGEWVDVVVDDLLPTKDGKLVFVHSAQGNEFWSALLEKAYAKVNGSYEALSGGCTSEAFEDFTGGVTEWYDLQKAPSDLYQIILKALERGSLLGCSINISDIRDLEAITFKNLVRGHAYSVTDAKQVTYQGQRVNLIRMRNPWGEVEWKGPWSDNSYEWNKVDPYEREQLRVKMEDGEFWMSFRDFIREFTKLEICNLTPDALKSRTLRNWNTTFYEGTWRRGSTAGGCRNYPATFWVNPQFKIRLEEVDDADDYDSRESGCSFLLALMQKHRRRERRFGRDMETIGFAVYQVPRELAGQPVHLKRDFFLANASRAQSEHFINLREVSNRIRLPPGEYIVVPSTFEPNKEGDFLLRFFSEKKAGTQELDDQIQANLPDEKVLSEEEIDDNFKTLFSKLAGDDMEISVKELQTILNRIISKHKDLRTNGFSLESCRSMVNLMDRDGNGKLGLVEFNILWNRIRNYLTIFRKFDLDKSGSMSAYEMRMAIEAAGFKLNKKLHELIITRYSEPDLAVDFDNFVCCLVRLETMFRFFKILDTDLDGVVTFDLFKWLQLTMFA
# In short: (§3)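 Organotypic rat hippocampal slice cultures kept 6–8 days in 2% serum medium; 30 min inhibitor pre-incubation, then 10 µM NMDA for 5 h at 34°C, 5% CO2. Slices lysed; 150/145 kDa spectrin breakdown products quantified by densitometric Western blot with anti-spectrin alpha chain antibody.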
# [7] = target: T3, Calpain-1 catalytic subunit (Rattus norvegicus, UniProt P97571); test: as §2; in short: as §3
# T3 sequence (P97571 whole entry): T2 sequence (whole entry)
# [8] = target: T4, Calpain-1 catalytic subunit (Homo sapiens, UniProt P07384); test: Inhibition of human erythrocytes calpain-1 using Suc-Leu-Tyr-AMC as substrate by kinetic fluorescence assay; details: read-out: Ki
# T4 sequence (P07384 whole entry): T1 sequence (whole entry)
# [9] = Thiol reactivity using recombinant human full length 13C-labeled La antigen (100 to 324 residues) expressed in Escherichia coli BL21(DE3) by ALARM NMR
# [10] = test system: Rattus norvegicus; test: Neuroprotective activity in Fisher rat assessed as effect on rapid eye movement time at 3 mg/kg administered via oral gavage measured after 8 hrs at the beginning of 12 hr light period by EEG analysis relative to control; format: functional
# In short: (§4)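 Male Fisher rats (250–330 g) fitted with frontal/occipital EEG electrodes under ketamine/pentobarbital. Dosed by gavage in Cremophor EL/Capmul PG8 (20:80) just before recording. EEG recorded for 8 h from the start of the light period, without food or water. Crossover design with alternate treatment one week later; each animal served as its own control. Results as % of vehicle.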
# [11] = test system: Rattus norvegicus; test: Neuroprotective activity in Fisher rat assessed as effect on latency in rapid eye movement at 3 mg/kg administered via oral gavage measured for 8 hrs at the beginning of 12 hr light period by EEG analysis relative to control; format: functional; in short: as §4
# [12] = test system: Rattus norvegicus; test: Neuroprotective activity in Fisher rat assessed as effect on rapid eye movement time at 10 mg/kg administered via oral gavage measured after 8 hrs at the beginning of 12 hr light period by EEG analysis relative to control; format: functional; in short: as §4
# [13] = test system: Rattus norvegicus; test: Neuroprotective activity in sc dosed Sprague-Dawley rat assessed as increase in microdialysate acetylcholine levels in medial prefrontal cortex measured every 20 mins by HPLC analysis; format: functional, organism-based
# In short: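 Male Sprague-Dawley rats (290–320 g) implanted with medial prefrontal cortex microdialysis probes. Perfusion with Ringer solution containing 1 µM neostigmine at 1.5 µL/min. Twenty-minute fractions collected, six before and six after 1, 3 or 10 mg/kg s.c. (ethanol/PEG400/water vehicle). Acetylcholine measured by HPLC with an enzyme reactor and electrochemical detection, expressed as % of baseline.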
# [14] = test system: Rattus norvegicus; test: Neuroprotective activity in Fisher rat assessed as effect on rapid eye movement sleep pattern administered via oral gavage measured after 8 hrs at the beginning of 12 hr light period by EEG analysis; format: functional; in short: as §4
# [15] = target: T2, Calpain-1 catalytic subunit (Rattus norvegicus); test: Inhibition of calpain-1 in rat hippocampal slices assessed as prevention of NMDA-induced tau cleavage preincubated for 30 mins followed by NMDA addition measured after 5 hrs by Western blot analysis
# In short: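 Same slice protocol: rat hippocampal organotypic cultures, 30 min inhibitor pre-incubation, 10 µM NMDA for 5 h at 34°C, 5% CO2; lysates probed by densitometric Western blot for the 17 kDa tau cleavage fragment using anti-Tau 1 antibody.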
# [16] = test system: Rattus norvegicus; test: Neuroprotective activity in Wistar rat assessed as protection against scopolamine-induced cognitive impairment at 1 to 3 mg/kg, sc administered prior to scopolamine induction measured after 24 hrs; format: functional, organism-based
# In short: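 Scopolamine 0.1 mg/kg s.c., with test compound given s.c. beforehand in ethanol/PEG400/water (20:30:50). Single step-through passive avoidance training: 2 min habituation in the lit compartment, then a 0.5 mA, 2 s footshock on entering the dark side. Latency to enter the dark compartment measured 24 h later; n=14–47/group.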
# [17] = target: T2, Calpain-1 catalytic subunit (Rattus norvegicus); test: Inhibition of calpain-1 in rat hippocampal slices assessed as prevention of amyloid beta(1-42) globulomer-induced synaptic deficits at 10 nM co-administered with amyloid beta(1-42) globulomer […] by Schaffer collateral analysis; details: in the assay text read “after 1 day” for “after 1 hr”
# In short: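 Hippocampal slices from 9–10-day-old Wistar rats cultured 15–18 days; 82 nM Aβ1-42 globulomer added to medium 1 day before recording, with compound co-applied; vehicle-only group included. Slices moved to interface chamber perfused with aCSF ≥1 h before recording; input/output after Schaffer collateral stimulation; 2-way repeated-measures ANOVA, Holm-Sidak.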
# [18] = test system: Rattus norvegicus; test: Neuroprotective activity in Fisher rat assessed as effect on latency in rapid eye movement at 1 mg/kg administered via oral gavage measured for 8 hrs at the beginning of 12 hr light period by EEG analysis relative to control; format: functional; in short: as §4
# [19] = test system: Rattus norvegicus; test: Neuroprotective activity in Fisher rat assessed as effect on latency in rapid eye movement at 10 mg/kg administered via oral gavage measured for 8 hrs at the beginning of 12 hr light period by EEG analysis relative to control; format: functional; in short: as §4
# [20] = target: Cathepsin S (Homo sapiens, UniProt P25774); test: Inhibition of human cathepsin S expressed in Escherichia coli using Z-Val-Val-Arg-AMC as substrate by kinetic fluorescence assay
# Sequence of Cathepsin S (P25774 whole entry): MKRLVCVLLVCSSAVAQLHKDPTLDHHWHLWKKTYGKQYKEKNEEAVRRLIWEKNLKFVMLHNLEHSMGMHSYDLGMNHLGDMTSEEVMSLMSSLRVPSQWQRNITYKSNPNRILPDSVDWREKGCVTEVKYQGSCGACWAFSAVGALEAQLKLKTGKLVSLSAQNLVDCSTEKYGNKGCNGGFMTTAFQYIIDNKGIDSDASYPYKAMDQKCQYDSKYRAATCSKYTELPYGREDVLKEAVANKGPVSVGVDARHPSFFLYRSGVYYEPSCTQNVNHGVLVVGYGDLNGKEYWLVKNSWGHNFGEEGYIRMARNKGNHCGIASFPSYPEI
# [21] = Inhibition of human liver cathepsin L using Z-Phe-Arg-AMC as substrate by kinetic fluorescence assay
Compound,inhibition [1],fIC50 [6],IC50 [7],Ki [8],Ki [20],Ki [21],Ratio Ki [2],Ratio Ki [3],Ratio Ki [4],Ratio Ki [5],Thiol reactivity [9],further results
NC(=O)C(=O)C(Cc1ccccc1)NC(=O)c1cccnc1-n1ccc(-c2cccc(C(F)(F)F)c2)n1 (configuration not stated),Active,155 nM,5180 nM,40 nM,–,–,>300,> 500,17,28,Metabolite not detected,–
NC(=O)C(=O)C(Cc1ccccc1)NC(=O)c1cccnc1-n1ccc(-c2ccccc2)n1 (configuration not stated),Active,39 nM,971 nM,18 nM,–,–,–,–,–,–,–,–
CCN(CC)Cc1ccc(/C=C/c2ncccc2C(=O)NC(Cc2ccccc2)C(=O)C(N)=O)cc1 (configuration not stated),–,–,–,109 nM,> 10000 nM,204 nM,–,–,–,–,–,–
NC(=O)C(=O)C(Cc1ccccc1)NC(=O)c1cccnc1N1CCN(c2ccccc2)CC1 (configuration not stated),–,–,–,250 nM,7260 nM,491 nM,–,–,–,–,–,–
NC(=O)C(=O)C(Cc1ccccc1)NC(=O)c1cccnc1-n1cc2ccccc2n1 (configuration not stated),Active,288 nM,3200 nM,46 nM,–,–,124,51,6,6,Metabolite not detected,–

# More lines, main results first:
inhibition [1],fIC50 [6],IC50 [7],Ki [8],Ki [20],Ki [21],Compound,Ratio Ki [2],Ratio Ki [3],Ratio Ki [4],Ratio Ki [5],Thiol reactivity [9],further results
Active,41 nM,591 nM,34 nM,–,–,NC(=O)C(=O)C(Cc1ccccc1)NC(=O)c1cccnc1-n1ccc(-c2ccc(F)cc2)n1 (configuration not stated),–,–,–,–,–,Activity [10]: 131%; Activity [11]: 99%; Activity [12]: 125%; Activity [13]: Dose-dependent effect; Activity [14]: Dose-dependent effect; fIC50 [15]: 46 nM; Activity [16]: Active; inhibition [17]: Active; Activity [18]: 100%; Activity [19]: 80%
–,–,–,125 nM,1780 nM,39 nM,NC(=O)C(=O)C(Cc1ccccc1)NC(=O)c1cccnc1N1CCC(c2ccccc2)C1 (configuration not stated),–,–,–,–,–,–
Active,–,> 10000 nM,100 nM,–,–,CCN(CC)Cc1ccc(-c2ccn(-c3ncccc3C(=O)NC(Cc3ccccc3)C(=O)C(N)=O)n2)cc1 (configuration not stated),3,69,<1,< 1,Metabolite not detected,–
Active,–,–,38 nM,–,–,NC(=O)C(=O)C(Cc1ccccc1)NC(=O)c1cccnc1-c1csc(-c2ccccc2)n1 (configuration not stated),139,310,39,11,Metabolite not detected,–
Active,–,–,81 nM,–,–,CC(C)(C)c1ccn(-c2ncccc2C(=O)NC(Cc2ccccc2)C(=O)C(N)=O)n1 (configuration not stated),10,56,16,24,Metabolite not detected,–
